Converted amounts (≈) assume the structure as drawn.
What was measured:
[1] = tested on: Mycobacterium tuberculosis; assay: Antimycobacterial activity against Mycobacterium tuberculosis H37Rv after 5 days by standard microdilution method; assay type: functional; conditions: 120 h
[2] = Cytotoxicity against human A549 cells after 72 hrs by resazurin based fluorescence assay; assay type: cell-based; conditions: read-out: MIC
In short: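 Cytotoxicity read as MMIC, the MIC on the A549 cell line.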

[3] = Permeability of the compound from basolateral to apical side in human Caco2 cells; assay type: ADME, cell-based; conditions: Caco-2, read-out: permeability
[4] = Intrinsic clearance in rat cryopreserved hepatocytes assessed per 10^6 cells at 1 uM up to 120 mins by LC-MS/MS analysis; assay type: ADME, cell-based, Hepatocyte; conditions: read-out: CLH
Cytochrome P450 1A2 = molecular target: T1, Cytochrome P450 1A2 (Homo sapiens, UniProt P05177); assay: Inhibition of CYP1A2 (unknown origin); assay type: ADME
T1 sequence (P05177 whole entry): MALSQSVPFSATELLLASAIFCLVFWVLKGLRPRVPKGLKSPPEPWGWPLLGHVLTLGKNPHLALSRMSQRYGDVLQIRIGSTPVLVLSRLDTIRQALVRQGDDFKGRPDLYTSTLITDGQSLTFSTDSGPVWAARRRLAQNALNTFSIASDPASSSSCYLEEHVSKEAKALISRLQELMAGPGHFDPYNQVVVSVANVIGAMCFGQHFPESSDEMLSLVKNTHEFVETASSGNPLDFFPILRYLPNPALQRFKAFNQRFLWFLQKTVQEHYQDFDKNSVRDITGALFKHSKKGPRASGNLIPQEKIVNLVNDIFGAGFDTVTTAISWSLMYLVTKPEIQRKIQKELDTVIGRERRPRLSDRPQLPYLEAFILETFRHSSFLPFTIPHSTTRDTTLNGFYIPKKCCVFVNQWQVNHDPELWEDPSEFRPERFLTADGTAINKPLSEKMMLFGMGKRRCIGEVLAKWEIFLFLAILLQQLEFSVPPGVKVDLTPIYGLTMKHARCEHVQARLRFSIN
In short: (§1)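 CYP inhibition IC50 measured on isoforms CYP3A4, CYP2D6, CYP2C9, CYP2C19 and CYP1A2.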

[5] = Fraction unbound in human plasma at 20 uM after 18 hrs by equilibrium dialysis method; assay type: ADME, cell-free
[6] = Solubility of the compound in fed-state simulated intestinal fluid at pH 6.5; assay type: ADME
Cytochrome P450 2C9 = Cytochrome P450 2C9 (Homo sapiens, UniProt P11712); assay: Inhibition of CYP2C9 (unknown origin); assay type: ADME; in short: as §1
Cytochrome P450 3A4 = Cytochrome P450 3A4 (Homo sapiens, UniProt P08684); assay: Inhibition of CYP3A4 (unknown origin); assay type: ADME; in short: as §1
[7] = Solubility of the compound in 0.1 M phosphate buffer at pH 7.4 after 24 hrs by UV and MS analysis; assay type: physicochemical
[8] = Octanol-water partition coefficient, log D of the compound by shake-flask method; assay type: physicochemical
[9] = Inhibition of Mycobacterium smegmatis recombinant DprE1 using farnesylphosphoryl-beta-D-ribofuranose as substrate assessed as conversion of amplex red to resorufin after 30 mins; set-up: species or system Mycolicibacterium smegmatis
In short: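 Msm DprE1 (thioredoxin-6His fusion of Msm Rv3790) at 75 nM, preincubated 30 min with 10 μM FAD. Buffer: 50 mM glycylglycine pH 8.5, 200 mM potassium glutamate, 0.002% Brij-35, 2% DMSO, 25 °C. Started with 300 μM farnesylphosphoryl-β-D-ribofuranose, 0.01 mg/mL HRP and 50 μM Amplex Red.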

[10] = molecular target: Voltage-gated inwardly rectifying potassium channel KCNH2 (Homo sapiens, UniProt Q12809); assay: Inhibition of human ERG by medium-throughput electrophysiology
Cytochrome P450 2C19 = Cytochrome P450 2C19 (Homo sapiens, UniProt P33261); assay: Inhibition of CYP2C19 (unknown origin); assay type: ADME; in short: as §1
[11] = Permeability of the compound from apical to basolateral side in human Caco2 cells; assay type: ADME, cell-based; conditions: Caco-2, read-out: permeability
[12] = Intrinsic clearance in human liver microsomes at 1 uM up to 30 mins by LC-MS/MS analysis; assay type: ADME; conditions: read-out: CLH
Cytochrome P450 2D6 = Cytochrome P450 2D6 (Homo sapiens, UniProt P10635); assay: Inhibition of CYP2D6 (unknown origin); assay type: ADME; in short: as §1
Adenosine receptor A1 = molecular target: T2, Adenosine receptor A1 (Homo sapiens, UniProt P30542); assay: Inhibition of adenosine A1 receptor (unknown origin)
T2 sequence (P30542 whole entry): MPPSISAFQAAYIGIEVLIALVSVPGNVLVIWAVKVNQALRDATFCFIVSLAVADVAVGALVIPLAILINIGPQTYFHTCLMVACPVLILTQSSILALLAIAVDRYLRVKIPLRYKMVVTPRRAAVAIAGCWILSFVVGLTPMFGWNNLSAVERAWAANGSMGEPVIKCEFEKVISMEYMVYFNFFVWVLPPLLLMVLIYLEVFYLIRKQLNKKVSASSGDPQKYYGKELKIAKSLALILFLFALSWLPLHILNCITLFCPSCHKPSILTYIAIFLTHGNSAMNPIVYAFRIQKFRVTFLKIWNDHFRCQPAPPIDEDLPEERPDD
In short: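 Secondary pharmacology panel of binding, enzyme and functional assays covering 24 molecular targets. Activity recorded as a defined Ki/IC50/EC50.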

Cytochrome P450 2C19, sequence (P33261 whole entry): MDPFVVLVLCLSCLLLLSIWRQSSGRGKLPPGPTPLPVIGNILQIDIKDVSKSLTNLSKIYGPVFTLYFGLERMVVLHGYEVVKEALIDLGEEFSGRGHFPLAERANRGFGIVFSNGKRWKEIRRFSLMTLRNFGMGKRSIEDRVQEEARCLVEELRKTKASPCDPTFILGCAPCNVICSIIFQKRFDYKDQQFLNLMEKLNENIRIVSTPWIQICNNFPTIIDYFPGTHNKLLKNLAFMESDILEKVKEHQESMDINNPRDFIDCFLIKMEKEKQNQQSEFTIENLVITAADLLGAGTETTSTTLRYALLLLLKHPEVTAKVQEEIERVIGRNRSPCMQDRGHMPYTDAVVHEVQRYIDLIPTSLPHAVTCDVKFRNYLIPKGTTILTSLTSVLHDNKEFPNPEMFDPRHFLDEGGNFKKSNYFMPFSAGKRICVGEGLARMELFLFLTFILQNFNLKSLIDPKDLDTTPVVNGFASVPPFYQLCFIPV
Voltage-gated inwardly rectifying potassium channel KCNH2, sequence (Q12809 whole entry): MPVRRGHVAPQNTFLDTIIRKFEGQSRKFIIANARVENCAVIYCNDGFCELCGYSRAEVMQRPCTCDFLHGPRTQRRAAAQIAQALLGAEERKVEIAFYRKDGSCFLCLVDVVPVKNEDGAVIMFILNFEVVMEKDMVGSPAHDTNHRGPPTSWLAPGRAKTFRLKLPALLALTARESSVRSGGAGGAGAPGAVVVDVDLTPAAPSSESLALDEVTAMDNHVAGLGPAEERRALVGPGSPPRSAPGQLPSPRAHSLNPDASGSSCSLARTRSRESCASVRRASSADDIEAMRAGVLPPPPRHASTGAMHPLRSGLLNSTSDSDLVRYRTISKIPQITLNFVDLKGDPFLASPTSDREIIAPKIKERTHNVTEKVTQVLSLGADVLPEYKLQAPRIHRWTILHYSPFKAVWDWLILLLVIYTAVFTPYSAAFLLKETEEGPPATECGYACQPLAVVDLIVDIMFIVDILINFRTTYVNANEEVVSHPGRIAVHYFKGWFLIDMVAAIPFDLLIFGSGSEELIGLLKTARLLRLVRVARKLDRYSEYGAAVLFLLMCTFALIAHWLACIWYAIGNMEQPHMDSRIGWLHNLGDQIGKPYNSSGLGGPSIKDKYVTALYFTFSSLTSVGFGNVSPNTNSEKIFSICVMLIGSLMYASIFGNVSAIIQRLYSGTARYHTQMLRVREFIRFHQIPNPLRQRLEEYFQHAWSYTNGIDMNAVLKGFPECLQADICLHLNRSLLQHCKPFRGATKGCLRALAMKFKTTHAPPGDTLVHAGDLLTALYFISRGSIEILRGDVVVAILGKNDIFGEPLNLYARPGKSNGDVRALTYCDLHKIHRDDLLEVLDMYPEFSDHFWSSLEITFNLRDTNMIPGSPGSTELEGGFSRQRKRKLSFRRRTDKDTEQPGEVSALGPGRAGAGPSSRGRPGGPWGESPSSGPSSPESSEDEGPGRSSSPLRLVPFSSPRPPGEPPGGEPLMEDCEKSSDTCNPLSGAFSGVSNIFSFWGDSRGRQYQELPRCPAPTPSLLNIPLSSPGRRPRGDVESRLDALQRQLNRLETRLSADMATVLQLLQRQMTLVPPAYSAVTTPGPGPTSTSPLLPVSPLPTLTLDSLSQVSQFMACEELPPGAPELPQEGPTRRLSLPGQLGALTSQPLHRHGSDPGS
Cytochrome P450 2D6, sequence (P10635 whole entry): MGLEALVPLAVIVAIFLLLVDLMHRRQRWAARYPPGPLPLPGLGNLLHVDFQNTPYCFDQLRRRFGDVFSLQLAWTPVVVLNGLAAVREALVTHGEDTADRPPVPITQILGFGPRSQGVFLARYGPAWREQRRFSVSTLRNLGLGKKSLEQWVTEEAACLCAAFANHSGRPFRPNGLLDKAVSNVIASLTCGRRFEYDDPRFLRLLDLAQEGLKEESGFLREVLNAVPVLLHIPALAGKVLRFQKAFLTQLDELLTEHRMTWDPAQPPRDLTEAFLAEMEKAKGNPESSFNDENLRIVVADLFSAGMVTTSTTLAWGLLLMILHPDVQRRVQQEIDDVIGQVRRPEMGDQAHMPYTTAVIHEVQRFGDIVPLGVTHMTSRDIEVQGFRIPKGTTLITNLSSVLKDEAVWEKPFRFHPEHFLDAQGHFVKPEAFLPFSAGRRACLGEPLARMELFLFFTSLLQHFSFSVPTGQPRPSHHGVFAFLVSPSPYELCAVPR
Cytochrome P450 3A4, sequence (P08684 whole entry): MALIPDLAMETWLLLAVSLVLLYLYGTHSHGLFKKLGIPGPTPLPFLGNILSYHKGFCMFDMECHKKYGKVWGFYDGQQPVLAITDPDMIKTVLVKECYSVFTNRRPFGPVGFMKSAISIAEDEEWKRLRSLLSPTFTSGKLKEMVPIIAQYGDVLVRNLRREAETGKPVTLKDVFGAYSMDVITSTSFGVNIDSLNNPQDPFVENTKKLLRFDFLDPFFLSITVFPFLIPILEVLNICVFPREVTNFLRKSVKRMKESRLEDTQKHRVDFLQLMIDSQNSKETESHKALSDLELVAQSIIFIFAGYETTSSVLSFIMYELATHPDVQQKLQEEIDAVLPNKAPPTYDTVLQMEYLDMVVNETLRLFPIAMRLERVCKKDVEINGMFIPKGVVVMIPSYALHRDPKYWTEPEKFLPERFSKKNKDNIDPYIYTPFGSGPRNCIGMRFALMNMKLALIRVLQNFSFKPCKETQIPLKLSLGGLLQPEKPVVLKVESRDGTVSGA
Cytochrome P450 2C9, sequence (P11712 whole entry): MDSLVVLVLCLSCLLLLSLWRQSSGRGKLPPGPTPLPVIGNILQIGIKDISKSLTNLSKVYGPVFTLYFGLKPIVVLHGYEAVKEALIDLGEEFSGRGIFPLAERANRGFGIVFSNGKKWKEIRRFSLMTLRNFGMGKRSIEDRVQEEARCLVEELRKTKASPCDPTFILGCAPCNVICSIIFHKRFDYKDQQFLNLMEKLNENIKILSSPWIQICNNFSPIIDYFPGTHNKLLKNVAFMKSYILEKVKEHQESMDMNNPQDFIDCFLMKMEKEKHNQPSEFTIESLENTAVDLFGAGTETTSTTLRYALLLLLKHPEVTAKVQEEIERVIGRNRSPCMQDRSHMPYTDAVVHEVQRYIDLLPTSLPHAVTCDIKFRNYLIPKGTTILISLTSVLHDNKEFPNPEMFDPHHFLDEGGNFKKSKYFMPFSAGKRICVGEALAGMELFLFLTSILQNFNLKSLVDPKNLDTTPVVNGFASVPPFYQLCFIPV

With Cn1ncc(C(=O)N2[C@@H]3CC[C@H]2C[C@@H](Nc2cc(=O)n(C)c4ncccc24)C3)c1Cl as the compound, how does the MIC [1] read?
The MIC was 0.25 µM (≈ 0.107 µg/mL).

What about the MCC at 72 h [2] of the same compound?
Its MCC at 72 h is > 50 µM.

And the Papp B→A [3]?
The Papp B→A was 36 ×10⁻⁶ cm/s.

What about the hepatocyte CLint at 1 µM [4] of the same compound?
The hepatocyte CLint at 1 µM was 3 µL/min/1e6 cells.

What about the INH (Cytochrome P450 1A2) of the same compound?
Its INH is > 30 µM.

What about the fraction unbound at 18 h, 20 µM [5] of the same compound?
The fraction unbound at 18 h, 20 µM was 0.01.

And the solubility [6]?
Its solubility is 100 µM (≈ 42.7 µg/mL).

What about the INH (Cytochrome P450 2C9) of the same compound?
Its INH is > 30 µM.

And the INH (Cytochrome P450 3A4)?
Its INH is > 30 µM.

What about the solubility at 24 h [7] of the same compound?
Its solubility at 24 h is 20 µM (≈ 8.54 µg/mL).

And the logD [8]?
Its logD is 1.8.

What about the IC50 [9] of the same compound?
Its IC50 is 26 nM.

What about the IC50 [10] of the same compound?
Its IC50 is > 33000 nM.

And the INH (Cytochrome P450 2C19)?
The INH was > 30 µM.

And the Papp A→B [11]?
The Papp A→B was 1 ×10⁻⁶ cm/s.

What about the microsomal CLint at 1 µM [12] of the same compound?
Its microsomal CLint at 1 µM is 37 µL/min/mg.

What about the INH (Cytochrome P450 2D6) of the same compound?
The INH was > 30 µM.

Which MIC [1] does the source give for Cn1ncc(C(=O)N2[C@@H]3CC[C@H]2C[C@@H](Nc2n[nH]c4ccc(F)cc24)C3)c1Cl here?
The MIC was 6.25 µM (≈ 2.52 µg/mL).

What about the MCC at 72 h [2] of the same compound?
The MCC at 72 h was > 50 µM.

What about the Papp B→A [3] of the same compound?
Its Papp B→A is 31 ×10⁻⁶ cm/s.

What about the hepatocyte CLint at 1 µM [4] of the same compound?
Its hepatocyte CLint at 1 µM is 9 µL/min/1e6 cells.

And the INH (Cytochrome P450 1A2)?
The INH was > 30 µM.

What about the fraction unbound at 18 h, 20 µM [5] of the same compound?
Its fraction unbound at 18 h, 20 µM is 0.08.

And the INH (Cytochrome P450 2C9)?
Its INH is > 30 µM.

And the INH (Cytochrome P450 3A4)?
The INH was > 30 µM.

And the solubility at 24 h [7]?
The solubility at 24 h was > 1000 µM.

What about the logD [8] of the same compound?
The logD was 1.9.

And the IC50 [9]?
The IC50 was 120 nM.

What about the IC50 (Adenosine receptor A1) of the same compound?
Its IC50 is 8000 nM.

What about the IC50 [10] of the same compound?
Its IC50 is > 33000 nM.

What about the INH (Cytochrome P450 2C19) of the same compound?
Its INH is > 30 µM.

And the Papp A→B [11]?
The Papp A→B was 20 ×10⁻⁶ cm/s.

What about the microsomal CLint at 1 µM [12] of the same compound?
Its microsomal CLint at 1 µM is 4 µL/min/mg.

What about the INH (Cytochrome P450 2D6) of the same compound?
Its INH is > 30 µM.

Which MIC [1] does the source give for Cc1onc(C(=O)N2[C@@H]3CC[C@H]2C[C@@H](Nc2cc(=O)n(C)c4nccnc24)C3)c1C here?
Its MIC is 6.2 µM (≈ 2.53 µg/mL).

What about the MCC at 72 h [2] of the same compound?
The MCC at 72 h was > 50 µM.

What about the Papp B→A [3] of the same compound?
The Papp B→A was 21 ×10⁻⁶ cm/s.

And the hepatocyte CLint at 1 µM [4]?
The hepatocyte CLint at 1 µM was 20 µL/min/1e6 cells.

What about the INH (Cytochrome P450 1A2) of the same compound?
The INH was > 30 µM.

And the fraction unbound at 18 h, 20 µM [5]?
The fraction unbound at 18 h, 20 µM was 0.05.

And the solubility [6]?
The solubility was 307 µM (≈ 125 µg/mL).

And the INH (Cytochrome P450 2C9)?
The INH was > 30 µM.

What about the INH (Cytochrome P450 3A4) of the same compound?
Its INH is > 30 µM.

What about the solubility at 24 h [7] of the same compound?
Its solubility at 24 h is 132 µM (≈ 53.9 µg/mL).

And the logD [8]?
The logD was 1.8.

And the IC50 [9]?
Its IC50 is 183 nM.

And the IC50 [10]?
The IC50 was > 33000 nM.

What about the INH (Cytochrome P450 2C19) of the same compound?
Its INH is > 30 µM.

What about the Papp A→B [11] of the same compound?
The Papp A→B was 33 ×10⁻⁶ cm/s.

And the microsomal CLint at 1 µM [12]?
Its microsomal CLint at 1 µM is 100 µL/min/mg.

And the INH (Cytochrome P450 2D6)?
The INH was > 30 µM.
